Source: PubChem BioAssay (several laboratories)
Hits are enriched below; roughly 3.3% of the tested compounds scored in any of these assays.
HTR2A ag – mouse Htr2a agonists via beta-arrestin recruitment, primary screen, cell-based, luminescence. activation, % at 7.6 µM. AID 624169, 2012. actives 0.66% (n = 360,000). CHO-K1 mHTR2A beta-arrestin complementation; percent of 30 µM serotonin response. 5-hydroxytryptamine receptor 2A (Mus musculus), P35363;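 active = activation above a run cutoff, the mean activation of all tested compounds plus 3 SD, cut at about 14% in these data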;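 note: 0% = plate median of compound wells and 100% = 30 µM serotonin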
PfM18AAP inh-1 – PfM18AAP inhibitors, malaria aminopeptidase, primary screen, biochemical, QFRET, recombinant enzyme. actives 1.2% (n = 290,000). M18 aspartyl aminopeptidase (Plasmodium falciparum 3D7). H-Glu-NHMec fluorogenic cleavage. inhibition, % at 7.35 µM;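 active = inhibition above the campaign mean inhibition over all tested compounds plus 3 SD, cut at about 28% in these data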;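 note: 0% = plate median of test compound wells and 100% = 2 mM ZnCl2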
NRP1-CendR mod – modulators of CendR peptide binding to NRP-1, primary screen, biochemical, fluorescence polarization, uHTS; inhibition, % at 25 µM; FAM-RPARPAR peptide binding to NRP-1; actives 0.85% (n = 360,000); Neuropilin-1 (Homo sapiens), O14786;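 active = inhibition or corrected inhibition above about 18%, plus a signal ratio from 0.5 to 1.5, limit read from the data, passing the limit was not always enough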
Target sequence (O14786 whole entry, looked up): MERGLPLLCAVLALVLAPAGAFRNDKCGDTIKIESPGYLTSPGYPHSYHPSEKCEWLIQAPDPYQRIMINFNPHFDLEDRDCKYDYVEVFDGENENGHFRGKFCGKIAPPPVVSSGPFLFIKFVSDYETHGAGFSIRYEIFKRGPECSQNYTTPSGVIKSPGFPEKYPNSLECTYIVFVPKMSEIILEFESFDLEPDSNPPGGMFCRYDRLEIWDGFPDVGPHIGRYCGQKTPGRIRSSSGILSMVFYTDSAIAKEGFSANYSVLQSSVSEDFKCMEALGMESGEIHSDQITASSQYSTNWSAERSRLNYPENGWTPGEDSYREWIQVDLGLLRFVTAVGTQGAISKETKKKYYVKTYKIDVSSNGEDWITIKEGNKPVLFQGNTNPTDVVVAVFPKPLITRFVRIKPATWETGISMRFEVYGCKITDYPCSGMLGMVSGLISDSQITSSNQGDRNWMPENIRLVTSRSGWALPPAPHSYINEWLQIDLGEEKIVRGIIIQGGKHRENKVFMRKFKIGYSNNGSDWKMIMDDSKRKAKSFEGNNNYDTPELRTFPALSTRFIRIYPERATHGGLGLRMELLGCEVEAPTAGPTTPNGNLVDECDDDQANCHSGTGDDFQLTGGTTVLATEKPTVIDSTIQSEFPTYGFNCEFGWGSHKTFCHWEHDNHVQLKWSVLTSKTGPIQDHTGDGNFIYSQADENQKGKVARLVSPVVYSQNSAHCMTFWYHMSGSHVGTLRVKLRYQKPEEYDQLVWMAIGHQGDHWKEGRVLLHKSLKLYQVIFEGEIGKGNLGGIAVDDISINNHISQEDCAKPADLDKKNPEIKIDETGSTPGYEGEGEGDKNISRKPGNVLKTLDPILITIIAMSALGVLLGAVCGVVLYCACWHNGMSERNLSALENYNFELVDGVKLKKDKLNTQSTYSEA
Arr AP2 block – inhibitors of beta-arrestin/AP2 binding, primary screen, biochemical, GPCR trafficking, flow cytometry | beta-arrestin 1 C-terminal peptide binding to AP2 beta2-adaptin appendage (human) | FITC-arrestin peptide / GST-AP2 beads; AP2 beta2 appendage carries R879A mutation | inhibition, % at 10 µM | actives 0.31% (n = 340,000) | AID 504490, 2011;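 active = inhibition above a set limit, near 3 SD of compounds lacking own fluorescence, cut at about 54% in these data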;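 note: plate controls were DMSO wells for no effect and 5 µM unlabelled arrestin peptide for full effect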
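Test system: GST-tagged AP2 beta2-adaptin appendage (R879A) on 4 µm glutathione beads; also added: fluorescein-tagged arrestin peptide at 50 nM final; timing: 12 min plus 1 h, RT; signal: flow cytometry, FL1 (488/535 nm); read-out: percent drop in bead-associated FITC signal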
sPLA2-III inh – human group III sPLA2 inhibitors, primary screen, biochemical, QFRET, BODIPY PC-A2 liposome substrate; actives 0.56% (n = 370,000); AID 743126, 2013; QFRET BODIPY PC-A2 liposome hydrolysis, fluorescence; inhibition, % at 12.2 µM;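 active = inhibition above mean plus 3 SD of compounds lying within the high and low control bounds, cut at about 19% in these data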;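 note: 0% = median of test compound wells and 100% = no enzyme DMSO wells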
Hep lipid drop – inhibitors of hepatocyte lipid droplet formation, primary screen, imaging, high-throughput imaging, BODIPY stain; actives 0.4% (n = 240,000); inhibition, % at 6.5 µM; AID 1656, 2009; AML12 mouse hepatocytes, oleate lipid droplets;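 active = lipid droplet intensity inhibited by at least 50%, with more than 500 cells counted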
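Assay system: AML12 mouse liver cells | Compound dosing: One dose, 6.5 µM compound | Read-out basis: Droplet intensity reduction, % inhibition | Measured by: Fluorescence imaging, 20x objective, two fields per well | Schedule: Overnight treatment with compound plus oleate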
PfM18AAP inh-2 – PfM18AAP inhibitors, malaria aminopeptidase, confirmation, biochemical, QFRET, recombinant enzyme, triplicate; shares compounds with PfM18AAP inh-1; H-Glu-NHMec fluorogenic cleavage; inhibition, % at 7.35 µM; actives 28% (n = 2,400); AID 2170, 2009;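 active = mean inhibition over replicate wells above the hit cutoff set for the earlier primary screen, cut at about 29% in these data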;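 note: 0% = median of test compound wells and 100% = 2 mM ZnCl2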
CTSL1 confirm – cathepsin L1 inhibitors, retest, confirmation, counter-screen for PFM18AAP inhibitor project, biochemical, QFRET, triplicate. shares compounds with PfM18AAP inh-1. purified cathepsin L1, Z-Leu-Arg-MCA fluorescence. inhibition, % at 5.96 µM. 2,400 tested, under 10 active. AID 2178, 2009;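 active = average inhibition across replicates above the hit cutoff set in the earlier primary screen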;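 note: 0% = median of test compound wells and 100% = Z-Phe-Ala-diazomethylketone 1 µM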
* = called active by the depositor; · = no result shown.

SMILES	HTR2A ag	PfM18AAP inh-1	NRP1-CendR mod	Arr AP2 block	sPLA2-III inh	Hep lipid drop	PfM18AAP inh-2	CTSL1 confirm
C=CCn1c(=O)c(C(=O)Nc2ncccc2C)c(O)c2ccccc21	-2	·	-5	·	8	·	·	·
O=[N+]([O-])c1cc([N+](=O)[O-])c2nonc2c1Nc1ccc(O)cc1	-5	-1	-27	1	-4	-11	·	·
COc1ccc(C(O)c2nc(-c3cnc4ccccc4c3)cs2)cc1 (stereo not given)	0	·	-10	·	-15	·	·	·
O=C(Cc1ccccc1)Nc1nc(=O)c2ccccc2s1	1	40*	-12	0	-3	·	-53	-11
Cc1sc(NC(=O)C2CCCO2)c(C(N)=O)c1C (stereo not given)	-1	37*	-2	17	1	0	-22	0
O=C(NCCc1ccccc1)C1COc2ccccc2O1 (stereo not given)	0	-2	9	9	6	·	·	·
N#C/C(=C(/O)CSc1ncn[nH]1)c1nc2ccccc2[nH]1	6	64*	-55	8	-7	-6	9	3
CC(=O)Nc1ccc(-n2cc(-c3ccccc3)[nH]c2=S)cc1	-2	64*	0	2	17	-2	58*	2
COc1cc(/C=N/Nc2ccc(Cl)nn2)cc(OC)c1O	-1	39*	12	41	-5	-1	28	3
Cc1c(C(=O)O)sc2nc3n(c(=O)c12)CCCCC3	1	-8	1	6	3	10	·	·
NS(=O)(=O)c1ccc(NC(=S)NNC(=O)c2ccc(Br)o2)cc1	1	33*	9	0	12	-1	-2	-1
N#CC1=C(N)Oc2n[nH]c(-c3cccnc3)c2C1c1ccc([N+](=O)[O-])o1 (stereo not given)	-4	33*	16	-15	-1	9	-36	-5
Cc1cc(=O)[nH]c(SCC(=O)c2ccc(O)c(O)c2)n1	12	68*	-43	-11	1	·	59*	-4
CCOC(=O)C1=CCN(S(=O)(=O)c2cccc(Cl)c2)C1c1cccc(C)c1 (stereo not given)	2	·	6	·	7	·	·	·
CN1C(=O)c2c(sc3c2CCCC3)NC1c1ccccc1O (stereo not given)	·	34*	·	·	·	17	-24	-1
S=c1[nH]nc(Cn2nnc3ccccc32)n1-c1ccc(Cl)cc1	-1	39*	-6	7	4	13	4	2
O=C(O)c1ccc(O)c(O)c1	0	79*	5	8	5	-2	65*	-6
Cc1ccc(C=Nn2c(-c3n[nH]c4c3CCC4)n[nH]c2=S)s1	·	·	·	·	13	·	·	·
Nc1cc(=O)[nH]c(SCC(=O)Nc2ncc(C(F)(F)F)cc2Cl)n1	6	7	-10	·	2	12	·	·
O=C1CCCC2=C1[C@@]1(O[C@H]3C=CC=CN23)C(=O)N(c2ccccc2)c2ccccc21	·	·	·	·	-2	·	·	·
COc1ccc(Nc2nc(-c3cccs3)nc3ccccc23)cc1S(=O)(=O)N1CCOCC1	5	·	-10	-2	-39	·	·	·
CCCC[C@@H]1C=C(C(=O)O)[C@H](c2ccc(Br)cc2)N1S(=O)(=O)c1ccc(C)cc1	4	·	-18	-2	-26	·	·	·
CC1(C)Oc2ccc(C(=O)NC3CCCC3)cc2NC1=O	·	·	·	·	3	·	·	·
Cc1ccsc1C(C(=O)NC(C)(C)C)N(Cc1ccco1)C(=O)c1csnn1 (stereo not given)	2	6	-8	25	4	5	·	·
CCOC(=O)c1cnn(-c2ccccc2)c1NC(=O)c1ccccc1C	6	-1	11	24	3	4	·	·
SMILES	HTR2A ag	PfM18AAP inh-1	NRP1-CendR mod	Arr AP2 block	sPLA2-III inh	Hep lipid drop	PfM18AAP inh-2	CTSL1 confirm
CC(=O)C1CN(S(=O)(=O)c2ccc(C)cc2)C(c2ccccc2)CC1C (stereo not given)	-10	·	0	·	5	·	·	·
CCOC(=O)CC1Sc2ccccc2NC1=S (stereo not given)	1	37*	9	2	5	-2	-16	7
Nc1nc(Nc2ccccc2)n[nH]1	-2	45*	2	-2	12	8	4	2
O=C1/C(=C\c2ccc(O)c(O)c2)N=C2CCCCCN12	4	65*	-79	38	2	-10	56*	4
CCCc1cc(=O)oc2cc(C)cc(OCC(=O)NCCCn3ccnc3)c12	0	5	-1	-3	5	-26	·	·
O=C(COc1ccc(C(=S)N2CCOCC2)cc1Cl)Nc1ccccc1Cl	-1	42*	4	-12	0	-4	-19	1
O=C(Nc1ccccc1)C1=C[C@H](C2CCCCC2)C[C@H](OCc2ccc(CO)cc2)O1	-10	-5	18	0	-12	-32	·	·
O=C(NNc1cccc(Cl)n1)Nc1ccc(Cl)cc1	0	56*	11	0	-3	·	36*	-2
CNC(=O)c1ccc(-c2ccc(F)cc2)s1	-2	6	5	23	3	4	·	·
COc1cccc(C2CC=C(C(=O)O)CN2S(=O)(=O)c2ccc(C)cc2)c1 (stereo not given)	·	·	·	·	2	·	·	·
COc1cccc(C2C(C(=O)c3cccs3)=C(O)C(=O)N2c2cc(C)on2)c1 (stereo not given)	3	35*	5	-18	-2	·	-36	2
CCCCc1c(-c2ccccc2OC)ncn1Cc1ccc(C)cc1	·	·	·	·	-11	·	·	·
COc1ccc(NC(=O)c2ccco2)cc1NC(=O)c1ccco1	6	-10	0	18	3	·	·	·
Cc1cc(C(=O)CSc2nc(N)cc(N)n2)c(C)n1C1CC1	1	36*	-8	37	-8	8	-15	2
COc1cc(C2Nc3cccc4cccc(c34)N2)ccc1O	-7	46*	4	30	-2	-4	15	-1
